Our source for the MIC values is ChEMBL document CHEMBL3102828, “Synthesis and antibacterial activity of a series of novel 9-O-acetyl- 4'-substituted 16-membered macrolides derived from josamycin” (2014).

In general, MIC refers to the lowest concentration that inhibits growth of the organism. Read a low MIC as inhibition by little substance.

Converted amounts (≈) assume the structure as drawn.

Type in all cases: functional
Experiment [1] concerns Staphylococcus epidermidis. Briefly: Antimicrobial activity against methicillin-sensitive Staphylococcus epidermidis ATCC 12228 by broth microdilution method. The method, boiled down:
(§1)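 MICs determined by broth microdilution as recommended by CLSI. Tested against a panel of five S. aureus strains and three S. epidermidis strains. ATCC 29213, 15 and 09–06 are methicillin-sensitive S. aureus. Josamycin served as the reference.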
(In general: In broth dilution the organism is exposed to a series of concentrations in liquid medium.)

Experiment [2] relates to Staphylococcus aureus. Briefly: Antimicrobial activity against methicillin-resistant Staphylococcus aureus ATCC 33591 by broth microdilution method. Summed up:
(§2)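 MIC read-out from broth microdilution performed according to CLSI recommendations; each strain was tested in vitro alongside the parent macrolide reference.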

Experiment [3] deals with Staphylococcus aureus. Briefly: Antimicrobial activity against methicillin-sensitive Staphylococcus aureus ATCC 29213 by broth microdilution method. The method, boiled down:
as §1

Experiment [4] relates to Staphylococcus aureus. As to the kind of experiment: Antimicrobial activity against methicillin-sensitive Staphylococcus aureus 15 by broth microdilution method. Summed up: as §1
The test system of experiment [5] is Staphylococcus aureus. Briefly: Antimicrobial activity against methicillin-resistant Staphylococcus aureus 09-13 by broth microdilution method. The method, boiled down:
as §2

The test system of experiment [6] is Staphylococcus epidermidis. Briefly: Antimicrobial activity against methicillin-resistant Staphylococcus epidermidis 09-3 by broth microdilution method. The method, boiled down:
as §2

Experiment [7] has as its system Staphylococcus epidermidis. Briefly: Antimicrobial activity against methicillin-sensitive Staphylococcus epidermidis 09-9 by broth microdilution method. The method, boiled down: as §1
Experiment [8] deals with Staphylococcus aureus. As to the kind of experiment: Antimicrobial activity against methicillin-sensitive Staphylococcus aureus 09-6 by broth microdilution method. The method, boiled down:
as §1

With `CO[C@@H]1[C@@H](O[C@@H]2O[C@H](C)[C@@H](OC(=O)/C=C/c3ccccc3)[C@H](N(C)C)[C@H]2O)[C@@H](CC=O)C[C@@H](C)[C@@H](OC(C)=O)/C=C/C=C/C[C@@H](C)OC(=O)C[C@H]1OC(C)=O`, the MIC in experiment [1] is 4 µg/mL (≈ 5.18 µM); against Staphylococcus aureus [2] it was more than 32 µg/mL; against Staphylococcus aureus [3] it was 8 µg/mL (≈ 10.4 µM); in the experiment with Staphylococcus aureus [4] it was more than 32 µg/mL; with Staphylococcus aureus [5], more than 32 µg/mL; in experiment [6], more than 32 µg/mL. Besides, the results for the MIC (in experiment [7]; with Staphylococcus aureus [8]) were 4 µg/mL (≈ 5.18 µM) and 8 µg/mL (≈ 10.4 µM), respectively.

As for `CO[C@@H]1[C@@H](O[C@@H]2O[C@H](C)[C@@H](OC(=O)CC(C)C)[C@H](N(C)C)[C@H]2O)[C@@H](CC=O)C[C@@H](C)[C@@H](OC(C)=O)/C=C/C=C/C[C@@H](C)OC(=O)C[C@H]1OC(C)=O`, the MIC in experiment [1] was 8 µg/mL (≈ 11 µM); with Staphylococcus aureus [2], more than 64 µg/mL; against Staphylococcus aureus [3] it was 8 µg/mL (≈ 11 µM); in the experiment with Staphylococcus aureus [4], 8 µg/mL (≈ 11 µM); against Staphylococcus aureus [5] it was more than 64 µg/mL; in experiment [6], more than 64 µg/mL. The MIC (in experiment [7]; in the experiment with Staphylococcus aureus [8]) was 8 µg/mL (≈ 11 µM) in each case.

With `CCCC(=O)O[C@H]1[C@H](N(C)C)[C@@H](O)[C@H](O[C@H]2[C@@H](CC=O)C[C@@H](C)[C@@H](OC(C)=O)/C=C/C=C/C[C@@H](C)OC(=O)C[C@@H](OC(C)=O)[C@@H]2OC)O[C@@H]1C`, the MIC in experiment [1] is 4 µg/mL (≈ 5.62 µM); with Staphylococcus aureus [2], more than 64 µg/mL; against Staphylococcus aureus [3], 4 µg/mL (≈ 5.62 µM); in the experiment on Staphylococcus aureus [4] it was 4 µg/mL (≈ 5.62 µM); in the experiment on Staphylococcus aureus [5], more than 64 µg/mL; in experiment [6], more than 64 µg/mL. In addition, the MIC (in experiment [7]; in the experiment with Staphylococcus aureus [8]) was 4 µg/mL (≈ 5.62 µM) throughout.

Take `CO[C@@H]1[C@@H](O[C@@H]2O[C@H](C)[C@@H](O[C@H]3C[C@@](C)(O)[C@@H](OC(=O)CC(C)C)[C@H](C)O3)[C@H](N(C)C)[C@H]2O)[C@@H](CC=O)C[C@@H](C)[C@@H](O)/C=C/C=C/C[C@@H](C)OC(=O)C[C@H]1OC(C)=O` [JOSAMYCIN]: the minimal inhibitory concentration (MIC) in experiment [1] is 1 µg/mL (≈ 1.21 µM); with Staphylococcus aureus [2], more than 32 µg/mL; in the experiment with Staphylococcus aureus [3], 1 µg/mL (≈ 1.21 µM); with Staphylococcus aureus [4], 2 µg/mL (≈ 2.42 µM); in the experiment on Staphylococcus aureus [5] it was 32 µg/mL (≈ 38.6 µM); in experiment [6], more than 32 µg/mL. In addition, the MIC in experiment [7] worked out at 2 µg/mL (≈ 2.42 µM); against Staphylococcus aureus [8], 1 µg/mL (≈ 1.21 µM).

As to `CO[C@@H]1[C@@H](O[C@@H]2O[C@H](C)[C@@H](OC(=O)/C=C/c3ccnc4ccccc34)[C@H](N(C)C)[C@H]2O)[C@@H](CC=O)C[C@@H](C)[C@@H](OC(C)=O)/C=C/C=C/C[C@@H](C)OC(=O)C[C@H]1OC(C)=O`, the MIC is 8 µg/mL (≈ 9.72 µM) in experiment [1]; more than 64 µg/mL against Staphylococcus aureus [2]; 8 µg/mL (≈ 9.72 µM) in the experiment with Staphylococcus aureus [3]; 16 µg/mL (≈ 19.4 µM) in the experiment with Staphylococcus aureus [4]; more than 64 µg/mL in the experiment with Staphylococcus aureus [5]; more than 64 µg/mL in experiment [6]. For the same compound, the MIC (in experiment [7]; with Staphylococcus aureus [8]) was 8 µg/mL (≈ 9.72 µM) throughout.

Turning to `CO[C@@H]1[C@@H](O[C@@H]2O[C@H](C)[C@@H](OC(=O)c3ccc([N+](=O)[O-])cc3)[C@H](N(C)C)[C@H]2O)[C@@H](CC=O)C[C@@H](C)[C@@H](OC(C)=O)/C=C/C=C/C[C@@H](C)OC(=O)C[C@H]1OC(C)=O`, the MIC in experiment [1] is 32 µg/mL (≈ 40.5 µM); in the experiment on Staphylococcus aureus [2] it was more than 64 µg/mL; in the experiment on Staphylococcus aureus [3], 32 µg/mL (≈ 40.5 µM); with Staphylococcus aureus [4], more than 64 µg/mL; with Staphylococcus aureus [5], more than 64 µg/mL; in experiment [6], more than 64 µg/mL. Besides, the MIC (in experiment [7]; against Staphylococcus aureus [8]) was 32 µg/mL (≈ 40.5 µM) each time.

For `CO[C@H]1/C=C\C(=O)O[C@H](C)C/C=C/C=C/[C@H](O)[C@H](C)C[C@H](CC=O)[C@@H]1O[C@@H]1O[C@H](C)[C@@H](OC(=O)Nc2ccc(C(F)(F)F)cc2)[C@H](N(C)C)[C@H]1O`, the MIC (in experiment [1]; in the experiment with Staphylococcus aureus [2]; against Staphylococcus aureus [3]; with Staphylococcus aureus [4]; in the experiment on Staphylococcus aureus [5]; in experiment [6]) was more than 64 µg/mL throughout. Besides, the MIC (in experiment [7]; against Staphylococcus aureus [8]) was more than 64 µg/mL in each case.

As to `CO[C@@H]1[C@@H](O[C@@H]2O[C@H](C)[C@@H](O)[C@H](N(C)C)[C@H]2O)[C@@H](CC=O)C[C@@H](C)[C@@H](OC(C)=O)/C=C/C=C/C[C@@H](C)OC(=O)C[C@H]1OC(C)=O`, the MIC is 16 µg/mL (≈ 24.9 µM) in experiment [1]; more than 32 µg/mL with Staphylococcus aureus [2]; 16 µg/mL (≈ 24.9 µM) against Staphylococcus aureus [3]; 16 µg/mL (≈ 24.9 µM) with Staphylococcus aureus [4]; more than 32 µg/mL against Staphylococcus aureus [5]; more than 32 µg/mL in experiment [6]. Also, the MIC (in experiment [7]; against Staphylococcus aureus [8]) was 16 µg/mL (≈ 24.9 µM) each time.

For the compound `CO[C@@H]1[C@@H](O[C@@H]2O[C@H](C)[C@@H](OC(=O)Nc3ccc(C(F)(F)F)cc3)[C@H](N(C)C)[C@H]2O)[C@@H](CC=O)C[C@@H](C)[C@@H](OC(C)=O)/C=C/C=C/C[C@@H](C)OC(=O)C[C@H]1OC(C)=O`, the MIC (in experiment [1]; in the experiment on Staphylococcus aureus [2]; against Staphylococcus aureus [3]; in the experiment with Staphylococcus aureus [4]; in the experiment on Staphylococcus aureus [5]; in experiment [6]) was more than 64 µg/mL throughout. Further, the MIC (in experiment [7]; in the experiment on Staphylococcus aureus [8]) was more than 64 µg/mL each time.

With `COc1ccc(C(=O)O[C@H]2[C@H](N(C)C)[C@@H](O)[C@H](O[C@H]3[C@@H](CC=O)C[C@@H](C)[C@@H](OC(C)=O)/C=C/C=C/C[C@@H](C)OC(=O)C[C@@H](OC(C)=O)[C@@H]3OC)O[C@@H]2C)cc1`, the MIC in experiment [1] was 8 µg/mL (≈ 10.3 µM); in the experiment with Staphylococcus aureus [2], more than 64 µg/mL; against Staphylococcus aureus [3] it was 8 µg/mL (≈ 10.3 µM); with Staphylococcus aureus [4], 8 µg/mL (≈ 10.3 µM); in the experiment on Staphylococcus aureus [5], more than 64 µg/mL; in experiment [6], more than 64 µg/mL. Besides, the MIC (in experiment [7]; in the experiment on Staphylococcus aureus [8]) was 8 µg/mL (≈ 10.3 µM) each time.

For `CO[C@H]1/C=C\C(=O)O[C@H](C)C/C=C/C=C/[C@H](O)[C@H](C)C[C@H](CC=O)[C@@H]1O[C@@H]1O[C@H](C)[C@@H](O)[C@H](N(C)C)[C@H]1O`, the MIC (in experiment [1]; against Staphylococcus aureus [2]; against Staphylococcus aureus [3]; against Staphylococcus aureus [4]; against Staphylococcus aureus [5]; in experiment [6]) was more than 32 µg/mL each time. Moreover, the MIC (in experiment [7]; with Staphylococcus aureus [8]) was more than 32 µg/mL in each case.

On to `CO[C@@H]1[C@@H](O[C@@H]2O[C@H](C)[C@@H](OC(=O)c3ccccc3)[C@H](N(C)C)[C@H]2O)[C@@H](CC=O)C[C@@H](C)[C@@H](OC(C)=O)/C=C/C=C/C[C@@H](C)OC(=O)C[C@H]1OC(C)=O`, for which the MIC in experiment [1] was 8 µg/mL (≈ 10.7 µM); against Staphylococcus aureus [2] it was more than 64 µg/mL; in the experiment with Staphylococcus aureus [3], 8 µg/mL (≈ 10.7 µM); against Staphylococcus aureus [4], 8 µg/mL (≈ 10.7 µM); in the experiment with Staphylococcus aureus [5], more than 64 µg/mL; in experiment [6] it was more than 64 µg/mL. In addition, the MIC (in experiment [7]; against Staphylococcus aureus [8]) was 8 µg/mL (≈ 10.7 µM) in each case.

For `CO[C@@H]1[C@@H](O[C@@H]2O[C@H](C)[C@@H](OC(=O)CCc3ccccc3)[C@H](N(C)C)[C@H]2O)[C@@H](CC=O)C[C@@H](C)[C@@H](OC(C)=O)/C=C/C=C/C[C@@H](C)OC(=O)C[C@H]1OC(C)=O`, the MIC in experiment [1] is 4 µg/mL (≈ 5.17 µM); in the experiment on Staphylococcus aureus [2], more than 32 µg/mL; in the experiment with Staphylococcus aureus [3] it was 4 µg/mL (≈ 5.17 µM); in the experiment on Staphylococcus aureus [4], 8 µg/mL (≈ 10.3 µM); against Staphylococcus aureus [5], more than 32 µg/mL; in experiment [6] it was more than 32 µg/mL. For the same compound, the MIC (in experiment [7]; against Staphylococcus aureus [8]) was 4 µg/mL (≈ 5.17 µM) in each case.

Consider `CO[C@H]1/C=C\C(=O)O[C@H](C)C/C=C/C=C/[C@H](OC(C)=O)[C@H](C)C[C@H](CC=O)[C@@H]1O[C@@H]1O[C@H](C)[C@@H](O)[C@H](N(C)C)[C@H]1O`, for which the MIC in experiment [1] is 64 µg/mL (≈ 110 µM); in the experiment with Staphylococcus aureus [2], more than 64 µg/mL; in the experiment with Staphylococcus aureus [3], more than 64 µg/mL; in the experiment on Staphylococcus aureus [4], more than 64 µg/mL; in the experiment with Staphylococcus aureus [5], more than 64 µg/mL; in experiment [6], more than 64 µg/mL. The minimum inhibitory concentration (MIC) is 64 µg/mL (≈ 110 µM) in experiment [7] and more than 64 µg/mL against Staphylococcus aureus [8].

With `CO[C@H]1/C=C\C(=O)O[C@H](C)C/C=C/C=C/[C@H](OC(C)=O)[C@H](C)C[C@H](CC=O)[C@@H]1O[C@@H]1O[C@H](C)[C@@H](OC(=O)Nc2ccc(C(F)(F)F)cc2)[C@H](N(C)C)[C@H]1O`, the MIC (in experiment [1]; in the experiment on Staphylococcus aureus [2]; in the experiment on Staphylococcus aureus [3]; against Staphylococcus aureus [4]; in the experiment on Staphylococcus aureus [5]; in experiment [6]) was more than 64 µg/mL in each case. Besides, the MIC (in experiment [7]; in the experiment with Staphylococcus aureus [8]) was more than 64 µg/mL throughout.
